By inhibition is commonly meant how much of the control response was suppressed. One may read the pIC50 as the negative decadic logarithm of the IC50, by convention in mol/L.

Consider ten compounds from ChEMBL document CHEMBL3351375, “Propyphenazone-based analogues as prodrugs and selective cyclooxygenase-2 inhibitors” (ACS Med Chem Lett, 2014).

Each structure is given as a SMILES string. pIC50: −log10 of the molar value. Activity calls are given as the source filed them. The rule behind the calls is not given here.

The subject of data set [1] is Mus musculus. Put plainly: Anti-inflammatory activity in Swiss mouse model of carrageenan-induced paw edema assessed as reduction in paw swelling at 50 mg/kg, sc dosed 30 mins before carrageenan challenge measured at 1 to 4 hrs post carrageenan challenge by mercury plethysmometry. The format is functional, organism-based. Details: dose 50 mg/kg. The gist of the method:
(§1)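 In a mouse carrageenan paw edema model, compounds were given subcutaneously as pretreatment before the carrageenan injection. Swelling of the injected paw was measured with a mercury plethysmometer at 1, 2, 3 and 4 h. Activity was expressed as reduction in swelling relative to control.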
(In general: Carrageenan injected into the paw causes an acute inflammation.)

Data set [2] deals with Mus musculus. Briefly: Analgesic activity in mouse assessed as protection against acetic acid-induced abdominal constriction dosed 1 hr before acetic acid challenge measured for 20 mins post acetic acid challenge.
Data set [3] deals with T1, Prostaglandin G/H synthase 1 (Ovis aries) (UniProt P05979).
T1 sequence (whole entry): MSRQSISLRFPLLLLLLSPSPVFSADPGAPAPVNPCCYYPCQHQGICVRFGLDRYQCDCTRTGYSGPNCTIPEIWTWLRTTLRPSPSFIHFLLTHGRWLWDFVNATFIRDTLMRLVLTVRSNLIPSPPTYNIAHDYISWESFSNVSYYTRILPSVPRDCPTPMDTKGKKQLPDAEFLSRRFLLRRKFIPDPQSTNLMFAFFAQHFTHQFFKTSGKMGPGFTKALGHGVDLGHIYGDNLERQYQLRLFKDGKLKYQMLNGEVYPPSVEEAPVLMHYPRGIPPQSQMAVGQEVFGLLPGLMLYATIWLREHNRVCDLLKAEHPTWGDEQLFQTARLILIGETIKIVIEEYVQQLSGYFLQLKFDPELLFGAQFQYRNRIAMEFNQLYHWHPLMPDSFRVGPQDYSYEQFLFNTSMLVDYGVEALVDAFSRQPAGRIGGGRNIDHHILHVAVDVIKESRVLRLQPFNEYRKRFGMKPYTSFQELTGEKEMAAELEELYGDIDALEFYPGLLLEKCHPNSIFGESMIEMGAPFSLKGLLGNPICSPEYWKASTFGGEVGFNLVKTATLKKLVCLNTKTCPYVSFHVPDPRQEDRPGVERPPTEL
Briefly: Inhibition of purified ovine COX1 at saturation drug level pre-treated for 1 hr before 10-acetyl-3,7-dihydroxyphenoxazin substrate addition in absence of porcine liver esterase by fluorescence assay. The gist of the method:
(§2)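 COX1 (ovine) and COX2 (human recombinant) were inhibited, with compound tested both without and with porcine liver esterase added. IC50 (μM) and % inhibition at saturation were reported. COX1 was also tested at a single 160 μM concentration.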

Data set [4] deals with T2, Prostaglandin G/H synthase 1 (Ovis aries, UniProt P05979).
T2 sequence (P05979 whole entry): T1 sequence (whole entry)
Put plainly: Inhibition of purified ovine COX1 pre-treated for 1 hr before 10-acetyl-3,7-dihydroxyphenoxazin substrate addition in absence of porcine liver esterase by fluorescence assay. To be noted: for pIC50: read-out: IC50. The gist of the method:
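COX1 (ovine) and COX2 (human recombinant) were inhibited, with compound tested both without and with porcine liver esterase added. IC50 (μM) and % inhibition at saturation were reported.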

Data set [5] deals with Mus musculus. Briefly: Analgesic activity in mouse assessed as protection against acetic acid-induced abdominal constriction dosed with equimolar mixture of propyphenazone 1 hr before acetic acid challenge measured for 20 mins post acetic acid challenge.
Data set [6] has as its target T3, Liver carboxylesterase (Sus scrofa, UniProt Q29550).
T3 sequence (Q29550 whole entry): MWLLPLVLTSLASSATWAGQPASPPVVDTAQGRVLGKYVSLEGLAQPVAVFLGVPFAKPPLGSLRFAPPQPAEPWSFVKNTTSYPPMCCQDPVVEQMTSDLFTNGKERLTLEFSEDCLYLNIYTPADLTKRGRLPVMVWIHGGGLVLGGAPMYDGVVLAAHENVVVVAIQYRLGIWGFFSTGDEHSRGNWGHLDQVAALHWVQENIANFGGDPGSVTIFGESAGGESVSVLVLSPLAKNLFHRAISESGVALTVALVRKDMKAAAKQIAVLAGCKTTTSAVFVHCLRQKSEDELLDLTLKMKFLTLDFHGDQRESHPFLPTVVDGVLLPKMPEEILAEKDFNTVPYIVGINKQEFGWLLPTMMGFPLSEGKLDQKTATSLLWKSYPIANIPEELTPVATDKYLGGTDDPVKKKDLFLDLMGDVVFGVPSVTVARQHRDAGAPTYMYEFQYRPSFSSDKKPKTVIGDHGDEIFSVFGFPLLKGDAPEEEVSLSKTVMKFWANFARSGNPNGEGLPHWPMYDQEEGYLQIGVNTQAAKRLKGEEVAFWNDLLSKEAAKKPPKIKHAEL
Briefly: Prodrug conversion assessed as half life for porcine liver esterase-mediated prodrug conversion measured every 4 minutes for 100 mins by UV-visible absorption spectroscopy. To be noted: pig, isolated protein. The format is ADME. In outline:
(§3)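 Compound was incubated with porcine liver esterase at pH 7.5. UV–vis absorption spectra were recorded every 4 min for 100 min after esterase addition. Pseudo-first-order rate constants (s−1) were derived, and half-lives were calculated from them.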

Data set [7] concerns the target T2, Prostaglandin G/H synthase 1. Put plainly: Inhibition of purified ovine COX1 pre-treated for 1 hr before 10-acetyl-3,7-dihydroxyphenoxazin substrate addition in presence of porcine liver esterase by fluorescence assay. To be noted: for pIC50: read-out: IC50. In outline:
as §2

In data set [8] the target is T4, Prostaglandin G/H synthase 2 (Homo sapiens, UniProt P35354).
T4 sequence (P35354 whole entry): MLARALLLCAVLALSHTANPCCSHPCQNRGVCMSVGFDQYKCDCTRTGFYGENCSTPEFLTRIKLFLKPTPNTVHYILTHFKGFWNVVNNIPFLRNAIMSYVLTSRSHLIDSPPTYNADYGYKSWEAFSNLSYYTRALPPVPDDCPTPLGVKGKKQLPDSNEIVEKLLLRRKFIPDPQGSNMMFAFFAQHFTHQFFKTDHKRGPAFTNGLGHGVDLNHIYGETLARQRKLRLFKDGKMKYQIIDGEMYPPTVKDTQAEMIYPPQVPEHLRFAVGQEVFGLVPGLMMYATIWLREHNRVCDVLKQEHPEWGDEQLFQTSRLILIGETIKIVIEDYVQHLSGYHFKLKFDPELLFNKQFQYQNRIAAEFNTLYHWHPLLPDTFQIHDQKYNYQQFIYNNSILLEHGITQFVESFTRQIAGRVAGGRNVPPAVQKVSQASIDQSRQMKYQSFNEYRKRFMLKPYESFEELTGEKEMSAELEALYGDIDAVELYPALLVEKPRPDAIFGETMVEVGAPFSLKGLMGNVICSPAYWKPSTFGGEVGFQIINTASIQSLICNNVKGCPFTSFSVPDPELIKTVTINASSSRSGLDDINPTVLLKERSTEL
Briefly: Inhibition of human recombinant COX2 pre-treated for 1 hr before 10-acetyl-3,7-dihydroxyphenoxazin substrate addition in presence of porcine liver esterase by fluorescence assay. To be noted: for pIC50: read-out: IC50. In outline: as §2

The target of data set [9] is T1, Prostaglandin G/H synthase 1 (Ovis aries). Put plainly: Inhibition of purified ovine COX1 at saturation drug level pre-treated for 1 hr before 10-acetyl-3,7-dihydroxyphenoxazin substrate addition in presence of porcine liver esterase by fluorescence assay. In outline: as §2
In data set [10] the target is T3, Liver carboxylesterase. Briefly: Prodrug conversion assessed as pseudo-first-order rate constant for porcine liver esterase-mediated prodrug conversion measured every 4 minutes for 100 mins by UV-visible absorption spectroscopy. It counts as ADME. To be noted: pig, isolated protein. The gist of the method:
as §3

Data set [11] relates to Mus musculus. Briefly: Anti-inflammatory activity in Swiss mouse model of carrageenan-induced paw edema assessed as reduction in paw swelling at 50 mg/kg, sc dosed 30 mins before carrageenan challenge measured at 2 to 4 hrs post carrageenan challenge by mercury plethysmometry. More on the design: dose 50 mg/kg. The format is functional, organism-based. The gist of the method: as §1

Data set [12] concerns Mus musculus. Briefly: Anti-inflammatory activity in Swiss mouse model of carrageenan-induced paw edema assessed as reduction in paw swelling at 50 mg/kg, sc dosed 30 mins before carrageenan challenge measured at 120 mins post carrageenan challenge by mercury plethysmometry. The format is functional, organism-based. More on the design: dose 50 mg/kg. In outline:
as §1

Turning to `Cc1c(C(C)C)c(=O)n(-c2ccccc2)n1C` [PROPYPHENAZONE], the Anti-inflammatory activity entry in [1] is “inactive”. Moreover, the Activity in data set [2] came to 45%.

With `CC(C(=O)O)c1cccc(C(=O)c2ccccc2)c1` (stereo unspecified) [KETOPROFEN], the inhibition in data set [3] (concentration not given here) is 100%. Moreover, in data set [1], the Anti-inflammatory activity entry was “Active”. Besides, the Activity in data set [2] is 66%. Further, the pIC50 in [4] is 6.10.

`CC(C)Cc1ccc(C(C)C(=O)O)cc1` (stereo unspecified): in data set [1], the Anti-inflammatory activity entry was “Active”.

As for `Cc1c(N)c(=O)n(-c2ccccc2)n1C` [AMPYRONE], the inhibition in data set [3] (concentration not given here) stood at 100%. In addition, the figures for the Activity in [2] and in data set [5] were 45% and 35%, respectively. In addition, the negative-log IC50 (pIC50) in data set [4] was 4.59.

For `CC(C)c1c(CN(C)CCc2ccccn2)n(C)n(-c2ccccc2)c1=O`, the inhibition in [3] (concentration not given here) and in data set [9] (concentration not given here) was 43% in each case. Moreover, in data set [6], the t1/2 result is listed as “Stable”. The Anti-inflammatory activity entry in [1] is “inactive”. In addition, the Activity in data set [2] stood at 45%. Further, the negative logarithm of the IC50 (pIC50) in data set [7] and in data set [4] was 4.62 in each case. Besides, the IC50 entry in [8] was “Not Active”.

`CC(C)Cc1ccc(C(C)C(=O)OCc2c(C(C)C)c(=O)n(-c3ccccc3)n2C)cc1` (stereo unspecified): in [3], the inhibition result was “inactive”. Further, in [6], the t1/2 is reported as 28.8 min. Besides, in data set [2], the Activity is listed as 95%. The figures for the pIC50 in data set [7] and in data set [8] were 5.33 and 5.89, respectively. Moreover, the K in [10] amounted to 0.0004 s⁻¹. The IC50 result in data set [4] was “Not Active”. For the same compound, the inhibition entry in data set [11] was “Active”. For the same compound, the inhibition in data set [9] (concentration not given here) was 100%.

In the case of `O=C(O)Cc1ccccc1Nc1c(Cl)cccc1Cl` [DICLOFENAC], in [3] (concentration not given here), the inhibition was 100%. Further, the Anti-inflammatory activity entry in [1] was “Active”. Further, the Activity in [2] turned out to be 63%.

Take `CC(C)c1c(COC(=O)C(C)c2cccc(C(=O)c3ccccc3)c2)n(C)n(-c2ccccc2)c1=O` (stereo unspecified): the inhibition was 43% in data set [3] (concentration not given here) and 100% in data set [9] (concentration not given here). Moreover, the t1/2 in data set [6] was 38.5 min. Further, the Activity in data set [2] is 73%. The values for the pIC50 in [7], in [4] and in data set [8] were 6.32, 6.70 and 5.66, respectively. In addition, the K in data set [10] was found to be 0.0003 s⁻¹. In addition, the inhibition entry in data set [11] was “Active”.

As for `Cc1c(NCc2c(C(C)C)c(=O)n(-c3ccccc3)n2C)c(=O)n(-c2ccccc2)n1C` [BISFENAZONE], the inhibition result in [3] and in data set [9] was “inactive” each time. For the same compound, the t1/2 result in data set [6] is “Stable”. Further, the Activity in data set [2] is listed as 100%. Besides, the IC50 entry in data set [7] and in [4] was “Not Active” in each case. In addition, the inhibition result in data set [12] is “Active”.

With `CC(C)c1c(COC(=O)Cc2ccccc2Nc2c(Cl)cccc2Cl)n(C)n(-c2ccccc2)c1=O`, the inhibition in data set [3] (concentration not given here) is 29%; in data set [9] (concentration not given here), 100%. Besides, the t1/2 in data set [6] stood at 11.5 min. Moreover, the Activity in data set [2] is given as 87%. Also, the pIC50 is 6.60 in data set [7], 5.15 in [4] and 5.00 in data set [8]. Besides, the K in data set [10] was found to be 0.001 s⁻¹. Also, in [11], the inhibition result is “Active”.
